Laboratory results taken from ChEMBL document CHEMBL1629438, “Selective peroxisome proliferator-activated receptor δ isosteric selenium agonists as potent anti-atherogenic agents in vivo” (Bioorg Med Chem Lett, 2010).
Active and inactive are the calls of the source. The calls are words filed in the database; no cut-off is given here.

Tests used:
Mus musculus [1] = assay: Effect on cholesterol homeostasis in HC/HF diet-fed apolipoprotein E-deficient C57BL/6J mouse assessed as effect on ICAM-1 gene expression at 2 mg/kg/day for 4 weeks by quantitative RT-PCR; assay type: functional, organism-based
How it was run: (§1)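 Apoe-/- mice, eight weeks old, fed an atherogenic HC/HF diet (1.25% cholesterol, 21% fat) for 14 weeks. They received 2 mg/kg/day of test agent (n = 7) or vehicle (n = 6) over the final 4 weeks, then were compared with the vehicle group.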

Mus musculus [2] = assay: Toxicity in apolipoprotein E-deficient C57BL/6J mouse assessed as weight loss at 6 mg/kg; assay type: organism-based; design: dose 6 mg/kg; conditions: in vivo
Mus musculus [3] = assay: Effect on cholesterol homeostasis in HC/HF diet-fed apolipoprotein E-deficient C57BL/6J mouse assessed as effect on MCP1 gene expression at 2 mg/kg/day for 4 weeks by quantitative RT-PCR; assay type: functional, organism-based; how it was run: as §1
Mus musculus [4] = assay: Effect on cholesterol homeostasis in HC/HF diet-fed apolipoprotein E-deficient C57BL/6J mouse assessed as effect on CD36 gene expression at 2 mg/kg/day for 4 weeks by quantitative RT-PCR; assay type: functional, organism-based; how it was run: as §1
[5] = target: Peroxisome proliferator-activated receptor delta (Homo sapiens) (UniProt Q03181); assay: Binding affinity to human PPAR-delta after 1 hr by TR-FRET assay
Mus musculus [6] = assay: Antiatherogenic effect in HC/HF diet-fed apolipoprotein E-deficient C57BL/6J mouse assessed as decrease in lesion fatty streak in aorta at 2 mg/kg/day for 4 weeks; assay type: functional; design: scale not given: the % may be the effect or the level left
How it was run: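 ApoE-/- mice were 8 weeks old at start. They were fed an HC/HF atherogenic diet (1.25% cholesterol, 21% fat) for 14 weeks and dosed at 2 mg/kg/day over the last 4 weeks (treated n = 7, vehicle n = 6). Mice were weighed weekly. Lesion fatty streak extent was scored throughout the aorta against vehicle.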

[7] = target: T1, Peroxisome proliferator-activated receptor gamma (Mus musculus) (UniProt P37238); assay: Agonist activity at mouse PPAR-gammaexpressed in african green monkey CV-1 cells after 24 hrs by luciferase reporter gene assay; assay type: functional, cell-based
T1 sequence (whole entry): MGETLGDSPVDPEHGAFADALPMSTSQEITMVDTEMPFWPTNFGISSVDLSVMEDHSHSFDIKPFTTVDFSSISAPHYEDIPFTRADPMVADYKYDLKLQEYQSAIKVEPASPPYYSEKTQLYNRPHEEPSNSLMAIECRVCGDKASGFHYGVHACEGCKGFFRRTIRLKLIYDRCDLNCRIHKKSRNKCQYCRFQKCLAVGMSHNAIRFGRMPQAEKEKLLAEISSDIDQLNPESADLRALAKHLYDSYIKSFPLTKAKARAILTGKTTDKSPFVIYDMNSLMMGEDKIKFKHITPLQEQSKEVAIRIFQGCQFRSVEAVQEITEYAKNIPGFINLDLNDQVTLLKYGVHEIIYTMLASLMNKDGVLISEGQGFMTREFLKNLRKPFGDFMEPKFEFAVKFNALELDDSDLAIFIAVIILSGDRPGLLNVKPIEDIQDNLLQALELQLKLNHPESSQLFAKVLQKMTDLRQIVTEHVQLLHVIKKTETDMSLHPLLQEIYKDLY

Mus musculus [8] = assay: Antiatherogenic effect in apoE-deficient mouse assessed as increase in HDL-cholesterol level at 2 mg/kg/day for 4 weeks
[9] = target: T2, Peroxisome proliferator-activated receptor delta (Homo sapiens, UniProt Q03181); assay: Agonist activity at human PPAR-delta expressed in african green monkey CV-1 cells after 24 hrs by luciferase reporter gene assay; assay type: functional, cell-based
T2 sequence (Q03181 whole entry): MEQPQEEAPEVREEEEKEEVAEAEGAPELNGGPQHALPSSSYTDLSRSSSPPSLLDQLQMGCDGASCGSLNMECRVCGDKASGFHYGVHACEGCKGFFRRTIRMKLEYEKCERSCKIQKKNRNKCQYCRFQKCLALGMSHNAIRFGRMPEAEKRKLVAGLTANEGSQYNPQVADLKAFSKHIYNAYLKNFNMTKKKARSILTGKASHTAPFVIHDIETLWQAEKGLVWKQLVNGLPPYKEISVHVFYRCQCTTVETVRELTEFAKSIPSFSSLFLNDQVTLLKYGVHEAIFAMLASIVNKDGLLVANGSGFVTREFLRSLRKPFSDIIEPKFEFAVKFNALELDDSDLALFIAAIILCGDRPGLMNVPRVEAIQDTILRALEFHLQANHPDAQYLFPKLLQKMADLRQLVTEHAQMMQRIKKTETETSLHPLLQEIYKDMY
How it was run: (§2)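 Cell-based co-transfection reporter assay, with EC50 values derived for each PPAR subtype.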

Mus musculus [10] = assay: Effect on cholesterol homeostasis in HC/HF diet-fed apolipoprotein E-deficient C57BL/6J mouse assessed as effect on Il-10 gene expression at 2 mg/kg/day for 4 weeks by quantitative RT-PCR; assay type: functional, organism-based; how it was run: as §1
Mus musculus [11] = assay: Effect on cholesterol homeostasis in HC/HF diet-fed apolipoprotein E-deficient C57BL/6J mouse assessed as effect on VCAM-1 gene expression at 2 mg/kg/day for 4 weeks by quantitative RT-PCR; assay type: functional, organism-based; how it was run: as §1
Mus musculus [12] = assay: Toxicity in […] diet-fed apolipoprotein E-deficient C57BL/6J mouse assessed as weight loss at 2 mg/kg/day for 4 weeks; assay type: organism-based; conditions: in vivo, 672 h
How it was run: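 Eight-week-old Apoe-/- mice were kept on an HC/HF diet (1.25% cholesterol, 21% fat) for 14 weeks, with 2 mg/kg/day dosing (n = 7) or vehicle (n = 6) in the last 4 weeks. Body weight was recorded every week throughout the experimental period and compared between treated and control groups.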

[13] = target: T3, Peroxisome proliferator-activated receptor alpha (Mus musculus) (UniProt P23204); assay: Agonist activity at mouse PPAR-alpha expressed in african green monkey CV-1 cells after 24 hrs by luciferase reporter gene assay; assay type: functional, cell-based
T3 sequence (whole entry): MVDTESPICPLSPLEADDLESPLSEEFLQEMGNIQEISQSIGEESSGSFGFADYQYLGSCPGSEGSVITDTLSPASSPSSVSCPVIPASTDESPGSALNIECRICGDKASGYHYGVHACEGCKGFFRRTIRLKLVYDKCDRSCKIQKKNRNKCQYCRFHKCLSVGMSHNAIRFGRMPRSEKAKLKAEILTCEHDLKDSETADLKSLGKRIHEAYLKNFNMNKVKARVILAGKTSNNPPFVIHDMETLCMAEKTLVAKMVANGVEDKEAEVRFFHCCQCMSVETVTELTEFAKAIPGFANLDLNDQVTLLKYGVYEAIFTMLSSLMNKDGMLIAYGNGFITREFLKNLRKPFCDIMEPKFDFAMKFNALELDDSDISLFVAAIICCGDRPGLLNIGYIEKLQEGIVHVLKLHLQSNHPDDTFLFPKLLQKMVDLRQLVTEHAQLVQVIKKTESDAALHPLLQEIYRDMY

Mus musculus [14] = assay: Toxicity in […] diet-fed apolipoprotein E-deficient C57BL/6J mouse assessed as increase in liver weight at 2 mg/kg/day for 4 weeks; assay type: organism-based; conditions: in vivo, 672 h; how it was run: as §1
[15] = target: T4, Peroxisome proliferator-activated receptor gamma (Homo sapiens, UniProt P37231); assay: Agonist activity at human PPAR-gamma expressed in african green monkey CV-1 cells after 24 hrs by luciferase reporter gene assay; assay type: functional, cell-based
T4 sequence (P37231 whole entry): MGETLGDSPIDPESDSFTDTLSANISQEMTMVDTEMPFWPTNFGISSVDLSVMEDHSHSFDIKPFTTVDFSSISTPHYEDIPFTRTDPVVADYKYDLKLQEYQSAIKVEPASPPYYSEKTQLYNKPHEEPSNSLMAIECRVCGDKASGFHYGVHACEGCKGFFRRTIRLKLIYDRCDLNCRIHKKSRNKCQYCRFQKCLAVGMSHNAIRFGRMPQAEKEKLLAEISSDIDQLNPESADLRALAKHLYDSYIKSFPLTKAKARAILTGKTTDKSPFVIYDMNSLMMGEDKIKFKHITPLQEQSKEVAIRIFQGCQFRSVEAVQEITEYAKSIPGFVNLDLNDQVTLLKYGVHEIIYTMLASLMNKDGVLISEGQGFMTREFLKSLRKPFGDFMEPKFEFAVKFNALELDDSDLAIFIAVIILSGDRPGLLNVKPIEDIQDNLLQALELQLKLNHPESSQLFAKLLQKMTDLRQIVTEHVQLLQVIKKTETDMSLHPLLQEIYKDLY

[16] = target: T5, Peroxisome proliferator-activated receptor delta (Homo sapiens) (UniProt Q03181); assay: Binding affinity to human PPAR-delta after 1 hr by TR-FRET assay
T5 sequence (whole entry): T2 sequence (Q03181 whole entry)

Mus musculus [17] = assay: Effect on cholesterol homeostasis in HC/HF diet-fed apolipoprotein E-deficient C57BL/6J mouse assessed as effect on ABCA1 gene expression at 2 mg/kg/day for 4 weeks by quantitative RT-PCR; assay type: functional, organism-based; how it was run: as §1
[18] = target: T6, Peroxisome proliferator-activated receptor delta (Mus musculus, UniProt P35396); assay: Agonist activity at mouse PPAR-delta expressed in african green monkey CV-1 cells after 24 hrs by luciferase reporter gene assay; assay type: functional, cell-based
T6 sequence (P35396 whole entry): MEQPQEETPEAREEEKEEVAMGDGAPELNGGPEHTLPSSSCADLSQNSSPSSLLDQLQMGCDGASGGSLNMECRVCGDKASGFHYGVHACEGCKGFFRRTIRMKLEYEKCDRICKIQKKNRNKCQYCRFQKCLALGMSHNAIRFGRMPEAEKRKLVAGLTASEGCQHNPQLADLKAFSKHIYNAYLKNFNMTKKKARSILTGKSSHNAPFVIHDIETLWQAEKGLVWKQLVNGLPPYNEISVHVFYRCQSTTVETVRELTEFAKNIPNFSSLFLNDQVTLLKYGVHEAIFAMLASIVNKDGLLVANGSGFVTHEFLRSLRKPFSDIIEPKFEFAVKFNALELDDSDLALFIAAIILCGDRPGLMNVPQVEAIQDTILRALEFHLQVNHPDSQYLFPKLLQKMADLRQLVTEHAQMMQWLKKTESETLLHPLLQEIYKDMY

Mus musculus [19] = assay: Toxicity in apolipoprotein E-deficient C57BL/6J mouse assessed as weight loss at 60 mg/kg; assay type: organism-based; design: dose 60 mg/kg; conditions: in vivo
Mus musculus [20] = assay: Antiatherogenic effect in HC/HF diet-fed apolipoprotein E-deficient C57BL/6J mouse assessed as decrease in IL-6 gene expression at 2 mg/kg/day for 4 weeks by quantitative RT-PCR; assay type: functional, organism-based; how it was run: as §1
Mus musculus [21] = assay: Toxicity in apolipoprotein E-deficient C57BL/6J mouse assessed as weight loss at 5 mg/kg; assay type: organism-based; design: dose 5 mg/kg; conditions: in vivo
[22] = target: T7, Peroxisome proliferator-activated receptor alpha (Homo sapiens, UniProt Q07869); assay: Agonist activity at human PPAR-alpha expressed in african green monkey CV-1 cells after 24 hrs by luciferase reporter gene assay; assay type: functional, cell-based; how it was run: as §2
T7 sequence (Q07869 whole entry): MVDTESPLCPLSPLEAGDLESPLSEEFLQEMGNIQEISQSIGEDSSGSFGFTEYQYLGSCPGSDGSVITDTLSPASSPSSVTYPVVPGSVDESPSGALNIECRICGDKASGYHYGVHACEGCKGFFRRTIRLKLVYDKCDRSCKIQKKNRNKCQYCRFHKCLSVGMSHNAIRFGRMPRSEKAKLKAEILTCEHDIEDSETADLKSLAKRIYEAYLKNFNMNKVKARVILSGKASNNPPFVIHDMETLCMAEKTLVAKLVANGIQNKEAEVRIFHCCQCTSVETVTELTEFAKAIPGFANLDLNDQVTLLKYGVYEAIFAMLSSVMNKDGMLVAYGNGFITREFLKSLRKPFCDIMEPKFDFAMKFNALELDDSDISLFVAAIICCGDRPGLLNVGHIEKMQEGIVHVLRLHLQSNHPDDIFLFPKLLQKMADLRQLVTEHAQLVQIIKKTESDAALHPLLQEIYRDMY

Cc1cc([Se]Cc2sc(-c3ccc(C(F)(F)F)cc3)nc2C)ccc1OCC(=O)O
Activity (Mus musculus [1]): inactive | Activity (Mus musculus [2]): Toxic | Activity (Mus musculus [3]): inactive | Activity (Mus musculus [4]): inactive | Activity [5]: Active | Activity (Mus musculus [6]): 25% | Activity [7]: inactive | Activity (Mus musculus [8]): Active | EC50 [9]: 0.0009 µM | Activity (Mus musculus [10]): inactive | Activity (Mus musculus [11]): inactive | Activity (Mus musculus [12]): Non-toxic | Activity [13]: inactive | Activity (Mus musculus [14]): Non-toxic | EC50 [15]: > 1 µM | Activity [16]: Active | Activity (Mus musculus [17]): inactive | EC50 [18]: 0.0023 µM | Activity (Mus musculus [19]): Toxic | Activity (Mus musculus [20]): Active | Activity (Mus musculus [21]): Toxic | EC50 [22]: > 1 µM

Cc1cc([Se]Cc2sc(-c3ccc(C(F)(F)F)c(F)c3)nc2C)ccc1OC(C)(C)C(=O)O
EC50 [9]: 0.0018 µM | EC50 [15]: 0.29 µM | EC50 [22]: 0.0246 µM

Cc1cc([Se]Cc2sc(-c3ccc(C(F)(F)F)c(F)c3)nc2C)ccc1OC(C)C(=O)O (stereo unspecified)
EC50 [9]: 0.0085 µM | EC50 [15]: > 1 µM | EC50 [22]: 0.0394 µM

CCC(Oc1ccc([Se]Cc2sc(-c3ccc(C(F)(F)F)c(F)c3)nc2C)cc1C)C(=O)O (stereo unspecified)
EC50 [9]: 0.007 µM | EC50 [15]: 0.271 µM | EC50 [22]: > 1 µM
